E-selectin induc – E-selectin induction on HUVECs. HUVEC E-selectin immunofluorescence imaging; normalized: neutral wells 0, TNF-alpha wells 100. activation, % at 7.58 µM. actives 0.37% (n = 260,000). AID 686992;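 active = mean E-selectin-positive cell signal at least 10% of the positive control, reached in at least 60% of replicates, without over 20% cell loss; inconclusive = no rule given, readout overlaps actives, possibly toxicity-flagged; inactive = the rest, including those meeting only one limit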
Target sequence (P16581 whole entry, looked up): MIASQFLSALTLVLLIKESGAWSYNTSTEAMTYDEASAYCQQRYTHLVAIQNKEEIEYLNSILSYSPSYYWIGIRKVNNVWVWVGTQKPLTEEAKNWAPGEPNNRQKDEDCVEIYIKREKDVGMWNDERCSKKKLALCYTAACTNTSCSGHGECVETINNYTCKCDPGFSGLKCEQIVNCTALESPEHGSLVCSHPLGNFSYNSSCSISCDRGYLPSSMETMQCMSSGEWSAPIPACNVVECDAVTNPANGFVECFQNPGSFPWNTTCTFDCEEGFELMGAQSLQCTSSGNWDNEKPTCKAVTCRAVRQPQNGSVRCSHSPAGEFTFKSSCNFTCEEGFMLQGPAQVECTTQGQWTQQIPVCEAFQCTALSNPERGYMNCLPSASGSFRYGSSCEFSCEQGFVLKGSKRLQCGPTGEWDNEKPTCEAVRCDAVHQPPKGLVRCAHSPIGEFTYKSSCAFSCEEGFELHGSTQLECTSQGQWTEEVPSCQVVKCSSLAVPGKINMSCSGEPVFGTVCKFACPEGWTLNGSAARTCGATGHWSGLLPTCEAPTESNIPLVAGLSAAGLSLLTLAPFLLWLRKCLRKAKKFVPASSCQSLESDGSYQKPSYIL
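System: HUVEC / Compound: single concentration / Signal: immunofluorescence imaging / Read-out: percent E-selectin-positive cells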
rRNA inh HTS – inhibits bacterial ribosomal RNA function over humanized ribosomes; AID 720706; E. coli WT GFP vs humanized-ribosome RFP mutants, fluorescence, 24 h; active compounds read low; DMSO median 0, no signal -100; GFP signal change (wild-type ribosome), % (concentration not given with the values); actives 1.6% (n = 350,000);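 active = significant combined selectivity score with lowered wild-type GFP, culture density cut under 30%, mutant RFP and density less affected; inactive = any of these conditions unmet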
DENV2 CPE rescue – DENV2-induced cell death inhibition; DENV2-infected cells, cytopathic effect rescue, plate reader; CPE inhibition, % at 9.99 µM; actives 1.7% (n = 350,000); in the data active = CPE inhibition above about 20%, passing the limit was not always enough; inconclusive = no clear call, values can overlap the other calls; tested in BHK-21 cells;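 also: 0% = median of neutral control wells and 100% = median of positive control wells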
miR-122 sensor – miR-122 inhibition in Huh7 cells | Huh7 miR-122 Renilla luciferase sensor, 48 h; neutral wells = 0, positive control = 100 | activation (reporter increase), % at 12.5 µM | actives 0.3% (n = 340,000) | AID 602342;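 active = mean replicate activation score at least 90 and every replicate individually at or above 90; inconclusive = only one of the two criteria met; inactive = neither criterion met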;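 also: higher luciferase means less miR-122 activity so hits act as miR-122 inhibitors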
Cneo AK release – Cryptococcus neoformans lysis via adenylate kinase release; lysis activity, % at 15 µM; actives 0.2% (n = 360,000); C. neoformans lysis, adenylate kinase release luminescence, 4 h; normalised: neutral wells 0, clomiphene wells 100;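 active = mean lysis activity across replicates of at least 80%, whatever share of replicates individually reach that level; inactive = mean lysis activity below 80%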
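Assay system: Cryptococcus neoformans yeast cells / Dosing: single-point compound dose / Timing: 4 h at 37 °C static, read 1 h later / Measured by: luminescence of released adenylate kinase using an AK detection reagent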
* marks the source's active call; other numbers are inactive results; ? = inconclusive; . = no result shown; ! = not confirmed by another sample; [ ] = another dose, or the depositor's remark. This is a sample that favours compounds with a hit; in the whole collection about 3.1% have one here.

SMILES	E-selectin induc	rRNA inh HTS	DENV2 CPE rescue	miR-122 sensor	Cneo AK release
Cc1cc(C)c(S(=O)(=O)NCCCn2ccnc2)cc1C	0.2	6.3	-1.2	128.8*	0.0
Cc1ccc(S(=O)(=O)NCCC(=O)Oc2ccc3ccc(=O)oc3c2)cc1	-0.1	11.6	-1.7	236.9*	-0.2
CC(C)(C)c1ccc(Nc2n[nH]c3ccccc23)cc1	-0.9	-51.5	65.8*	-7.4	-4.2
C[C@H](CO)N1C[C@H](C)[C@@H](CN(C)S(=O)(=O)c2ccc(F)cc2)Oc2cc(Br)ccc2S1(=O)=O	0.7	-25.1*!	?	-3.8[16.7 µM]	-0.1
C[C@@H]1CN([C@H](C)CO)C(=O)Cc2cc(NS(=O)(=O)c3ccccc3)ccc2O[C@@H]1CN(C)C(=O)Nc1ccc2c(c1)OCO2	0.8	-5.3	.	0.9[16.7 µM]	.
COc1ccccc1CN(C)C[C@@H]1OCc2ccccc2-c2c(n(C)c3ccccc23)C(=O)N([C@H](C)CO)C[C@H]1C	.	0.7	.	.	.
CN(C)CCCn1c(N)c(S(=O)(=O)c2ccccc2)c2nc3ccccc3nc21	-0.1	-27.7*	5.0	-1.8	0.7
C[C@@H]1CN([C@H](C)CO)C(=O)c2cc(Br)cnc2O[C@@H]1CN(C)C(=O)C1CCCCC1	0.2	2.4	7.0	21.3[16.7 µM]	-2.0
O=S1(=O)CCO[C@H]2Cc3ccccc3[C@H]2N1Cc1cccc(Cl)c1	-0.1	-49.8	?	8.8	2.1
C[C@@H]1CCCCO[C@H](CN(C)S(=O)(=O)c2ccc(Cl)cc2)[C@H](C)CN([C@H](C)CO)C(=O)c2cc(NC(=O)CCC(F)(F)F)ccc2O1	1.1	-0.1	9.5	6.8[16.7 µM]	2.7
CO[C@@H]1CN(C)C(=O)c2ccc(NC(=O)Nc3ccccc3)cc2OC[C@@H](C)N(CC2CC2)C[C@@H]1C	-0.1	-2.5	-1.2	16.0[16.7 µM]	1.3
Cc1cc(O)c(C(C)C)cc1NC(=O)c1ccccc1Cl	.	-11.9	27.7*	-5.3	-1.8
COc1ccc(NC(=O)Nc2cccc3c2O[C@H](CN(C)S(=O)(=O)c2ccc(OC)cc2)[C@H](C)CN([C@H](C)CO)C3=O)cc1	-0.5	-7.5	0.7	-10.4[16.7 µM]	5.8
Cc1ccc(NC(=O)Nc2ccc3c(c2)N(C)C(=O)CS3)cc1C	.	-12.7*	-1.5	3.4	-2.6
COc1ccc(NC(=O)CSc2nn3c(=O)c(C)nnc3s2)cc1	-0.3	15.0	-7.8	3.0	-2.0
CCCCOCCCNC(=O)C[C@@H]1C[C@@]2(C(=O)OC)CC(C)(C)CC=C2N(Cc2ccc3c(c2)OCO3)C1=O	-0.1	1.8	27.6*	.	.
COc1ccc(NC(=O)N(C)C[C@H]2Oc3ccc(NC(=O)c4ccncc4)cc3CC(=O)N([C@@H](C)CO)C[C@H]2C)cc1	17.1	4.3	-1.9	0.1[16.7 µM]	-7.5
COc1ccc(NC(=O)N(C)C[C@@H]2Oc3ccc(NC(=O)c4ccncc4)cc3CC(=O)N([C@@H](C)CO)C[C@H]2C)cc1	72.1*	5.1	15.3	-3.9[16.7 µM]	8.2
C[C@@H]1CN(C)C(=O)Cc2cc(N(C)C)ccc2O[C@H]1CN(C)C(=O)OC(C)(C)C	.	0.6	.	.	.
COc1ccc(-c2cn(CC[C@@H]3CC[C@H](NC(=O)Nc4ccc(F)cc4)[C@H](CO)O3)nn2)cc1	0.1	-2.0	95.1*	.	.
CCOC(=O)N1CCN(C(=O)CCS(=O)(=O)c2cc3c(cc2Cl)NC(=O)CO3)CC1	-0.2	-0.3	23.9*	-6.0	-2.7
N#C/C(=N\Nc1ccc(F)cc1)C(=O)C1CC1	0.0	-34.5*	8.2	6.6	1.5
CN1c2ccc(-c3ccccc3F)cc2[C@@H]2[C@@H](CCN2S(=O)(=O)c2ccc(F)cc2)[C@@H]1CO	0.1	-0.1	52.6*	14.0[16.7 µM]	-1.4
CC1=C(C(=O)N(C(C)C)C(C)C)CC(CC(=O)NC2CCCCC2)C(=O)N1CCCN1CCCC1=O (stereo not drawn)	-0.2	3.0	3.1	-4.7	-17.1
Cc1cccc(NS(=O)(=O)c2ccc3[nH]c(=O)cc(C(=O)O)c3c2)c1	-0.2	-14.5*	-1.8	.	.
SMILES	E-selectin induc	rRNA inh HTS	DENV2 CPE rescue	miR-122 sensor	Cneo AK release
COc1ccccc1S(=O)(=O)N[C@H]1C=C[C@@H](CC(=O)NCc2cccc(F)c2)O[C@H]1CO	-0.1	-1.7	23.4*	.	1.5
CC1CCC(NC(=O)CCN2C(=O)C3CC=CCC3C2=O)CC1 (stereo not drawn)	-0.5	3.5	-3.8	.	1.1
O=C(O)c1cccc(NC(=O)c2ccc(COc3ccc(Cl)cc3)cc2)c1	.	1.6	6.4	.	0.5
CC(=O)Nc1cccc(C(=O)OCC(=O)Nc2ccc(Cl)cn2)c1	-0.8	5.2	55.8*	2.3	-0.9
C[C@H](CO)N1C[C@H](C)[C@H](CN(C)Cc2cccc(C(=O)O)c2)Oc2cc(C3=CCCC3)ccc2S1(=O)=O	0.0	2.1	44.1*	-15.1[16.7 µM]	-2.1
Nc1ccn([C@H]2CS[C@@H](CO)O2)c(=O)n1	.	2.7	26.6*	-2.0	-0.5
O=C(C[C@H]1C=C[C@H](NC(=O)C2CCC2)[C@@H](CO)O1)NC1CCC1	0.0	1.9	-9.9	0.5[16.7 µM]	91.2*
C[C@H]1CN([C@@H](C)CO)C(=O)c2cc(NC(=O)CCCCCC(=O)Nc3ccccc3N)ccc2O[C@@H]1CN(C)S(=O)(=O)c1ccccc1	-0.1	0.5	18.3	.	.
NS(=O)(=O)c1ccc(CCNC(=O)C(=O)c2c[nH]c3ccccc23)cc1	-1.3	-22.0*	-4.5	.	.
CCCCCCCCCCCCOC1OC(CO)C(O)C(O)C1NC(C)=O (stereo not drawn)	.	-12.5	23.3*	-5.0	-4.9
Cc1ccc(C)c(S(=O)(=O)NC(C)CCc2ccccc2)c1 (stereo not drawn)	.	-39.0	6.1	192.7*	-2.1
O=C(NC1CC1)c1cc2cc3ccccc3nc2s1	0.2	-21.4*	?	2.7	-5.5
COc1ccccc1NC(=O)N1CC(=O)N2[C@H](CO)[C@@H](c3ccc(C#CCC(C)C)cc3)[C@@H]2C1	.	-4.9	.	.	.
C[C@@H]1CN([C@H](C)CO)C(=O)c2cc(NS(=O)(=O)c3ccccc3)ccc2O[C@@H](C)CCCCO[C@H]1CN(C)Cc1ccncc1	.	-0.4	6.1	-5.9[16.7 µM]	0.9
COCC(=O)Nc1ccc2c(c1)OC[C@@H](C)N(Cc1cncnc1)C[C@@H](C)[C@H](OC)CN(C)C2=O	-0.1	1.2	22.3*	.	.
Cc1ccnc(NC(=O)c2ccc(Cl)c(S(=O)(=O)N3CCCC3)c2)c1	0.2	-10.3	60.7*	.	.
COc1ccc(S(=O)(=O)N(C)C[C@H]2Oc3ccc(NS(=O)(=O)c4ccc(C)cc4)cc3C(=O)N([C@@H](C)CO)C[C@H]2C)cc1	5.4	-5.1	18.9	.	.
CCCN1[C@@H]2Cn3c(ccc(-c4ccc(F)cc4)c3=O)[C@H]1[C@@H](C(=O)NCCc1cn(C)cn1)[C@@H]2CO	-0.3	-1.7	.	-0.1[16.7 µM]	-2.2
O=C1NC(=O)/C(=C/c2ccccc2Cl)N1	0.2	12.6	4.1	-5.3	-1.2
CCn1c(=N)n(CC(=O)C(C)(C)C)c2ccccc21	.	-22.6*	.	.	-0.5

High-throughput results as filed in PubChem BioAssay.
